Here are results for three compounds from publication PMC6734327 (Heliyon, 2019).

Some results are limits rather than exact numbers.

The subject of test [1] is MRC-5 (human lung fibroblast). The experiment in a line: Cytotoxic assay, alamar blue, non-cancer MRC-5. It is filed as cell-based. As to conditions: MRC5, 72 h, read-out: IC50 MRC-5. A digest of the protocol:
(§1)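 Cells from ATCC, mycoplasma-negative, grown in RPMI 1640 with 10% FBS at 37 °C and 5% CO2. Seeded at 0.7 × 10^5 cells/mL (adherent) or 0.3 × 10^6 cells/mL (suspension), then pre-incubated for 24 h. Test compound in DMSO added for 72 h; doxorubicin was the positive control and DMSO the vehicle control. Resazurin stock (0.312 mg/mL) added 4 h before the end. Absorbance read at 570/595 nm. IC50 taken from non-linear regression of % inhibition versus log concentration.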

The test system of another test is prostate cancer (PC-3). As to conditions: read-out: IC50 PC-3; cited from earlier work.
A further test has as its system breast cancer (MCF7). As to conditions: read-out: IC50 MCF7; cited from earlier work.
Another test relates to lung cancer (SK-LU-1). Conditions: read-out: IC50 SK-LU-1; cited from earlier work.
The test system of test [2] is MCF-7 (human breast adenocarcinoma). The test can be described thus: Cytotoxic assay, alamar blue, MCF-7. The class given is cell-based. Conditions: MCF7, 72 h, read-out: IC50 MCF-7. Put shortly: as §1
(In general: Resazurin is reduced to fluorescent resorufin, in cell work by metabolically active cells.)

Test [3] deals with HepG2 (human hepatocellular carcinoma). The experiment in a line: Cytotoxic assay, alamar blue, HepG2. The class given is cell-based. As to conditions: HepG2, 72 h, read-out: IC50 HepG2. A digest of the protocol: as §1

On to `COc1cccc2c1C(=O)c1c(O)c3c(c(O)c1C2=O)C[C@@](O)(C(=O)CO)C[C@@H]3O[C@H]1C[C@H](N)[C@H](O)[C@H](C)O1` [Doxorubicin], for which the IC50 in test [1] was determined as 2.4 µM.
As for `C[C@]12CC[C@H](O)CC1=CC[C@@H]1[C@@H]2CC[C@]2(C)C(C(=O)Cn3cncn3)=CC[C@@H]12` [3β-hydroxy-21-(1H-1,2,4-triazol-1-yl)pregna-5,16-dien-20-one], the 50% inhibitory concentration (IC50) in the test on prostate cancer (PC-3) is 17 µM; in the test with breast cancer (MCF7) it was 360 µM; with lung cancer (SK-LU-1), 230 µM.
On to `C[C@]12CC[C@@H]3c4ccc(O)cc4CC[C@H]3[C@@H]1CC[C@@]2(O)c1cn(CC(=O)c2ccccc2)nn1` [3a, 2-(4-((8R,9S,13S,14S,17S)-3,17-dihydroxy-13-methyl-7,8,9,11,12,13,14,15,16,17-decahydro-6H-cyclopenta[a]phenanthren-17-yl)-1H-1,2,3-triazol-1-yl)-1-phenylethan-1-one], for which the 50% inhibitory concentration (IC50) was more than 54.6 µM in test [1], more than 54.6 µM in test [2] and 29.7 µM in test [3].

In general, IC50 refers to the midpoint of a concentration-inhibition curve.
